Reference: article PMC9233738 (Bioorganic & medicinal chemistry, 2022)
Converted amounts (≈) assume the structure as drawn. “Also recorded” adds a separate entry of the source. Like-named read-outs stand apart in the source and are kept apart here.

Key:
[1] = test system: chloroquine-resistant Dd2 strain; test: Antiplasmodial activity against chloroquine-resistant Dd2 strain; assay type: cell-based, Plasmodium falciparum; conditions: for antimalarial activity / potency (in words): qualitative statement
[2] = test system: HepG2 human hepatoma cells; test: Cytotoxicity, HepG2 cells, MTS cell proliferation assay; assay type: cell-based; conditions: for EC50: read-out: HepG2 EC50; for Selectivity: SI = EC50(HepG2)/EC50(Dd2)
Outline: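 HepG2 human hepatoma cells were seeded at 2,500 cells/well and pre-incubated for 24 h. Serial dilutions of test compound (0–40 μM range) were then added, followed by a further 48 h incubation.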

[3] = Aqueous solubility, Biomek FX with pION μSOL evolution software; assay type: physicochemical; conditions: for solubility: pH 6.5
[4] = Aqueous solubility at pH 2.0, in-house HPLC assay; assay type: physicochemical

1-(3,4-Difluorophenyl)-2-(1,4-dihydro-2H-spiro[phenanthrene-3,4’-piperidin]-1’-yl)ethan-1-one [Compound 5g]
EC50 ([1]; read-out: Dd2 EC50, chloroquine-resistant Dd2 strain): > 2.5 µM
EC50 ([2]; HepG2 cells, 48 h incubation, MTS, n = 3): > 20 µM
Solubility pH 6.5 ([3]; pH 6.5, Table 6): ^*** (For 20 μM < solubility ≤ 40 μM)

OC(CN1CCC2(CC1)CC(O)c1ccc3ccccc3c1O2)c1ccc(F)c(F)c1 (stereo not shown) [Compound 1]
EC50 ([2]; Homo sapiens, HepG2, 48 h): > 20 µM
Selectivity [2]: >53.3

O=C1CC2(CCN(Cc3ccccc3)CC2)Oc2c1ccc1ccccc21 [Compound 2c, 1’-Benzylspiro[benzo[h]chromene-2,4’-piperidin]-4(3H)-one]
solubility ([4]; aqueous medium at pH 2.0, pH 2): ≥ 80 µM
solubility ([3]; aqueous medium): 40 to 80 µM (≈ 14.3 to 28.6 µg/mL)

O=C1CC2(CCN(CCc3ccccc3)CC2)Oc2c1ccc1ccccc21 [Compound 2d, 1’-Phenethylspiro[benzo[h]chromene-2,4’-piperidin]-4(3H)-one]
solubility ([4]; aqueous medium at pH 2.0, pH 2): ≥ 80 µM
solubility ([3]; aqueous medium): 40 to 80 µM (≈ 14.9 to 29.7 µg/mL)

O=C1CC2(CCN(CCC3CCCCC3)CC2)Oc2c1ccc1ccccc21 [Compound 2e, 1’-(2-Cyclohexylethyl)spiro[benzo[h]chromene-2,4’-piperidin]-4(3H)-one]
Selectivity [2]: > 30
solubility ([4]; aqueous solution, pH 2): 20 to 40 µM (≈ 7.55 to 15.1 µg/mL)
solubility ([3]; aqueous solution): 10 to 20 µM (≈ 3.78 to 7.55 µg/mL)

O=C1CC2(CCN(CCCc3ccccc3)CC2)Oc2c1ccc1ccccc21 [Compound 2f, 1’-(3-Phenylpropyl)spiro[benzo[h]chromene-2,4’-piperidin]-4(3H)-one]
solubility ([4]; aqueous medium at pH 2.0, pH 2): 40 to 80 µM (≈ 15.4 to 30.8 µg/mL)
solubility ([3]; aqueous medium): 20 to 40 µM (≈ 7.71 to 15.4 µg/mL)

O=C(CN1CCC2(CC1)CC(=O)c1ccc3ccccc3c1O2)c1ccc(F)c(F)c1 [Compound 2g, 1’-(2-(3,4-Difluorophenyl)-2-oxoethyl)spiro[benzo[h]chromene-2,4’-piperidin]-4(3H)-one]
solubility ([4]; aqueous solution, pH 2): 40 to 80 µM (≈ 16.9 to 33.7 µg/mL)
solubility ([3]; aqueous solution): 40 to 80 µM (≈ 16.9 to 33.7 µg/mL)

O=C1CC2(CCN(CCc3ccc(F)c(F)c3)CC2)Oc2c1ccc1ccccc21 [Compound 2h, 1’-(3,4-Difluorophenethyl)spiro[benzo[h]chromene-2,4’-piperidin]-4(3H)-one]
solubility ([3]; aqueous solution): 10 to 20 µM (≈ 4.07 to 8.15 µg/mL)

O=C1CC2(CCN(C(=O)Cc3ccc(F)c(F)c3)CC2)Oc2c1ccc1ccccc21 [Compound 2l, 1’-(2-(3,4-Difluorophenyl)acetyl)spiro[benzo[h]chromene-2,4’-piperidin]-4(3H)-one]
antimalarial activity / potency (in words) [1]: completely lost

OC1CC2(CCNCC2)Oc2c1ccc1ccccc21 (stereo not shown) [Compound 3a, 3,4-Dihydrospiro[benzo[h]chromene-2,4’-piperidin]-4-ol]
Selectivity [2]: >54.5
solubility ([4]; aqueous solution, pH 2): 40 to 80 µM (≈ 10.8 to 21.5 µg/mL)

CCN1CCC2(CC1)CC(O)c1ccc3ccccc3c1O2 (stereo not shown) [Compound 3b, 1’-Ethyl-3,4-dihydrospiro[benzo[h]chromene-2,4’-piperidin]-4-ol]
solubility ([4]; aqueous solution, pH 2): 20 to 40 µM (≈ 5.95 to 11.9 µg/mL)
solubility ([3]; aqueous solution): 20 to 40 µM (≈ 5.95 to 11.9 µg/mL)

OC1CC2(CCN(Cc3ccccc3)CC2)Oc2c1ccc1ccccc21 (stereo not shown) [Compound 3c, 1’-Benzyl-3,4-dihydrospiro[benzo[h]chromene-2,4’-piperidin]-4-ol]
solubility ([4]; aqueous medium at pH 2.0, pH 2): 40 to 80 µM (≈ 14.4 to 28.8 µg/mL)
solubility ([3]; aqueous medium): 40 to 80 µM (≈ 14.4 to 28.8 µg/mL)

OC1CC2(CCN(CCc3ccccc3)CC2)Oc2c1ccc1ccccc21 (stereo not shown) [Compound 3d, 1’-Phenethyl-3,4-dihydrospiro[benzo[h]chromene-2,4’-piperidin]-4-ol]
solubility ([4]; aqueous medium at pH 2.0, pH 2): 40 to 80 µM (≈ 14.9 to 29.9 µg/mL)
solubility ([3]; aqueous medium): 40 to 80 µM (≈ 14.9 to 29.9 µg/mL)

OC1CC2(CCN(CCC3CCCCC3)CC2)Oc2c1ccc1ccccc21 (stereo not shown) [Compound 3e, 1’-(2-Cyclohexylethyl)-3,4-dihydrospiro[benzo[h]chromene-2,4’-piperidin]-4-ol]
EC50 ([1]; Plasmodium falciparum, DD2, read-out: Dd2 EC50, chloroquine-resistant Dd2 strain): 0.32 µM
solubility ([4]; aqueous solution, pH 2): 40 to 80 µM (≈ 15.2 to 30.4 µg/mL)
solubility ([3]; aqueous solution): 20 to 40 µM (≈ 7.59 to 15.2 µg/mL)

OC1CC2(CCN(CCCc3ccccc3)CC2)Oc2c1ccc1ccccc21 (stereo not shown) [Compound 3f, 1’-(3-Phenylpropyl)-3,4-dihydrospiro[benzo[h]chromene-2,4’-piperidin]-4-ol]
solubility ([4]; aqueous medium at pH 2.0, pH 2): ≥ 80 µM
solubility ([3]; aqueous medium): ≥ 80 µM

O=C(CN1CCC2(CC1)CC(O)c1ccc3ccccc3c1O2)c1ccc(F)c(F)c1 (stereo not shown) [Compound 3g, 1-(3,4-Difluorophenyl)-2-(4-hydroxy-3,4-dihydrospiro[benzo[h]chromene-2,4’-piperidin]-1’yl)ethanone]
solubility ([4]; aqueous solution, pH 2): 20 to 40 µM (≈ 8.47 to 16.9 µg/mL)
solubility ([3]; aqueous solution): 20 to 40 µM (≈ 8.47 to 16.9 µg/mL)

O=C(Cc1ccc(F)c(F)c1)N1CCC2(CC1)CC(O)c1ccc3ccccc3c1O2 (stereo not shown) [Compound 3l, 2-(3,4-Difluorophenyl)-1-(4-hydroxy-3,4-dihydrospiro[benzo[h]chromene-2,4’-piperidin]-1’yl)ethanone]
antimalarial activity / potency (in words) [1]: lacked antimalarial activity; also recorded: completely lost

O[C@H](CN1CCC2(CC1)C[C@@H](O)c1ccc3ccccc3c1O2)c1ccc(F)c(F)c1 [Compound 3mb]
Selectivity [2]: <7

O[C@@H](CN1CCC2(CC1)C[C@H](O)c1ccc3ccccc3c1O2)c1ccc(F)c(F)c1 [Compound 3mc, (S)-1’-((R)-2-(3,4-Difluorophenyl)-2-hydroxyethyl)-3,4-dihydrospiro[benzo[h]chromene-2,4’-piperidin]-4-ol]
EC50 ([2]; Homo sapiens, HepG2, 48 h): > 20 µM
Selectivity [2]: >15

O[C@H](CN1CCC2(CC1)C[C@H](O)c1ccc3ccccc3c1O2)c1ccc(F)c(F)c1 [Compound 3md, (S)-1’-((S)-2-(3,4-Difluorophenyl)-2-hydroxyethyl)-3,4-dihydrospiro[benzo[h]chromene-2,4’-piperidin]-4-ol]
EC50 ([2]; Homo sapiens, HepG2, 48 h): > 20 µM
Selectivity [2]: > 11

c1ccc2c3c(ccc2c1)CCC1(CCNCC1)O3 [Compound 5a, 3,4-Dihydrospiro[benzo[h]chromene-2,4’-piperidine]]
solubility ([4]; aqueous solution, pH 2): 40 to 80 µM (≈ 10.1 to 20.3 µg/mL)
solubility ([3]; aqueous solution): 20 to 40 µM (≈ 5.07 to 10.1 µg/mL)

c1ccc(CN2CCC3(CCc4ccc5ccccc5c4O3)CC2)cc1 [Compound 5c, 1’-Benzyl-3,4-dihydrospiro[benzo[h]chromene-2,4’-piperidine]]
solubility ([4]; aqueous medium at pH 2.0, pH 2): 20 to 40 µM (≈ 6.87 to 13.7 µg/mL)

c1ccc2c3c(ccc2c1)CCC1(CCN(CCC2CCCCC2)CC1)O3 [Compound 5e, 1’-(2-Cyclohexylethyl)-3,4-dihydrospiro[benzo[h]chromene-2,4’-piperidine]]
solubility ([4]; aqueous solution, pH 2): 40 to 80 µM (≈ 14.5 to 29.1 µg/mL)

Fc1ccc(CCN2CCC3(CCc4ccc5ccccc5c4O3)CC2)cc1F [Compound 5h, 1’-(3,4-Difluorophenethyl)-3,4-dihydrospiro[benzo[h]chromene-2,4’-piperidine]]
solubility ([4]; aqueous solution, pH 2): 20 to 40 µM (≈ 7.87 to 15.7 µg/mL)

OC(CN1CCC2(CCc3ccc4ccccc4c3O2)CC1)c1ccc(F)c(F)c1 (stereo not shown) [Compound 5i, 1-(3,4-Difluorophenyl)-2-(3,4-dihydrospiro[benzo[h]chromene-2,4’-piperidin]-1’-yl)ethanol]
solubility ([4]; aqueous solution, pH 2): 40 to 80 µM (≈ 16.4 to 32.8 µg/mL)

O=C(Cc1ccc(F)c(F)c1)N1CCC2(CCc3ccc4ccccc4c3O2)CC1 [Compound 5j, 2-(3,4-Difluorophenyl)-1-(3,4-dihydrospiro[benzo[h]chromene-2,4’-piperidin]-1’ yl)ethanone]
antimalarial activity / potency (in words) [1]: completely lost

O=C1C[C@@]2(CCCN(CCc3ccc(F)c(F)c3)C2)Oc2c1ccc1ccccc21 [Compound 10c, (R)-1’-(3,4-Difluorophenethyl)spiro[benzo[h]chromene-2,3’-piperidin]-4(3H)-one]
Selectivity [2]: > 30

CCN1CCC[C@@]2(CC(O)c3ccc4ccccc4c3O2)C1 (stereo partly drawn) [Compound 11a, (2R)-1’-Ethyl-3,4-dihydrospiro[benzo[h]chromene-2,3’-piperidin]-4-ol]
EC50 ([2]; Homo sapiens, HepG2, 48 h): > 20 µM
Selectivity [2]: >28.8
